ChEMBL document CHEMBL3097991, “A novel indigoid anti-tuberculosis agent” (Bioorg Med Chem Lett, 2014)
Converted amounts (≈) assume the structure as drawn.

Key:
[1] = system: Mycobacterium tuberculosis; assay: Ratio of MIC for Mycobacterium tuberculosis H37Rv by low oxygen recovery assay to MIC for Mycobacterium tuberculosis H37Rv; type: functional
Vero = assay: Cytotoxicity against african green monkey Vero cells; type: cell-based; details: Chlorocebus sabaeus
[2] = system: Mycobacterium tuberculosis; assay: Antimicrobial activity against Mycobacterium tuberculosis H37Rv infected in african green monkey Vero cells; type: functional
[3] = system: Mycobacterium tuberculosis; assay: Ratio of MIC for Mycobacterium tuberculosis H37Rv in presence of 4% BSA to MIC for Mycobacterium tuberculosis H37Rv; type: functional
[4] = system: Mycobacterium tuberculosis; assay: Ratio of MIC for Mycobacterium tuberculosis H37Rv in presence of 10% FBS to MIC for Mycobacterium tuberculosis H37Rv; type: functional
[5] = system: Mycolicibacterium smegmatis; assay: Antimicrobial activity against Mycobacterium smegmatis; type: functional
Staphylococcus aureus = assay: Antimicrobial activity against Staphylococcus aureus; type: functional
[6] = system: Mycobacterium tuberculosis; assay: Antimicrobial activity against Mycobacterium tuberculosis H37Rv in presence of 4% BSA; type: functional
Escherichia coli = assay: Antimicrobial activity against Escherichia coli; type: functional
[7] = system: Mycobacterium tuberculosis; assay: Antimicrobial activity against Mycobacterium tuberculosis H37Rv in presence of 10% FBS; type: functional
Candida albicans = assay: Antimicrobial activity against Candida albicans; type: functional
[8] = system: Mycobacterium tuberculosis; assay: Antimicrobial activity against Mycobacterium tuberculosis H37Rv by low oxygen recovery assay; type: functional
Procedure, shortened: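 MIC determined against M. tuberculosis H37Rv held in the non-replicating phenotype under low oxygen, with growth assessed after recovery.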

Compound	Ratio [1]	IC50 (Vero)	MIC [2]	Ratio [3]	Ratio [4]	MIC [5]	MIC (Staphylococcus aureus)	MIC [6]	MIC (Escherichia coli)	MIC [7]	MIC (Candida albicans)	MIC [8]
O=C1C=Cc2nocc2/C1=C1/Nc2ccccc2C1=O	10	> 32 µM	0.57 µM (≈ 0.151 µg/mL)	3.7	1	> 50 µM	> 50 µM	2.1 µM	> 50 µM	0.57 µM	> 50 µM	5.3 µM (≈ 1.4 µg/mL)
NNC(=O)c1ccncc1 [ISONIAZID]		> 100 µM	0.22 µM (≈ 0.0302 µg/mL)			18.9 µM (≈ 2.59 µg/mL)		0.45 µM		0.24 µM		> 100 µM
O=C1/C(=C2\Nc3ccccc3C2=O)Nc2ccccc21 [INDIGO]			> 32 µM									
O=C1Nc2ccccc2/C1=C1\C(=O)Nc2ccccc21 [ISOINDIGO]			27 µM (≈ 7.08 µg/mL)									
CO[C@H]1/C=C/O[C@@]2(C)Oc3c(C)c(O)c4c(O)c(c(/C=N/N5CCN(C)CC5)c(O)c4c3C2=O)NC(=O)/C(C)=C\C=C\[C@H](C)[C@H](O)[C@@H](C)[C@@H](O)[C@@H](C)[C@H](OC(C)=O)[C@@H]1C [RIFAMPIN]		> 182 µM	0.038 µM (≈ 0.0313 µg/mL)			16.7 µM (≈ 13.7 µg/mL)		0.089 µM		0.21 µM		0.49 µM (≈ 0.403 µg/mL)
O=C1Nc2ccccc2/C1=C1/Nc2ccccc2C1=O [INDIRUBIN]			> 32 µM									
